According to ChEMBL document CHEMBL1287712, “Synthetic analogs of indole-containing natural products as inhibitors of sortase A and isocitrate lyase” (Bioorg Med Chem Lett, 2010):
In brackets after ≈: the same amount, converted by molar mass. Several values for one entry are separate records, joined by “and”; a condition that tells them apart may be missing. Equal entries are not always repeated.

What was measured:
[1] = biological target: Isocitrate lyase (Candida albicans, UniProt Q9P8Q7); assay: Inhibition of Candida albicans isocitrate lyase
[2] = biological target: T1, Sortase A (Staphylococcus aureus, UniProt Q9S446); assay: Inhibition of Staphylococcus aureus Sortase A
T1 sequence (Q9S446 whole entry): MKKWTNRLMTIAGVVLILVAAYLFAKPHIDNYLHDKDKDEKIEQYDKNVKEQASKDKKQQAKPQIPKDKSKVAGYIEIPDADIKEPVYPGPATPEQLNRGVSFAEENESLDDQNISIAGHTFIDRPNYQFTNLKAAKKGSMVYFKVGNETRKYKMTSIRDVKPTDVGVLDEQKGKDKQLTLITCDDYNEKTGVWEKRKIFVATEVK

[3] = tested on: Staphylococcus aureus; assay: Antimicrobial activity against Staphylococcus aureus ATCC 6538p; type: functional
Outline: (§1)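 MIC by two-fold serial broth dilution in microtiter format. MIC taken as the lowest concentration giving complete growth inhibition relative to the negative control.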

[4] = tested on: Bacillus subtilis; assay: Antimicrobial activity against Bacillus subtilis ATCC 6633; type: functional; outline: as §1
[5] = tested on: Salmonella typhimurium; assay: Antimicrobial activity against Salmonella Typhimurium ATCC 14028; type: functional, Salmonella enterica subsp. enterica serovar Typhimurium; conditions: Salmonella enterica; outline: as §1
[6] = tested on: Proteus vulgaris; assay: Antimicrobial activity against Proteus vulgaris ATCC 3851; type: functional; outline: as §1
[7] = tested on: Micrococcus luteus; assay: Antimicrobial activity against Micrococcus luteus IFC 12708; type: functional; outline: as §1
[8] = tested on: Escherichia coli; assay: Antimicrobial activity against Escherichia coli ATCC 25922; type: functional; outline: as §1

Chain of Isocitrate lyase (Q9P8Q7 whole entry): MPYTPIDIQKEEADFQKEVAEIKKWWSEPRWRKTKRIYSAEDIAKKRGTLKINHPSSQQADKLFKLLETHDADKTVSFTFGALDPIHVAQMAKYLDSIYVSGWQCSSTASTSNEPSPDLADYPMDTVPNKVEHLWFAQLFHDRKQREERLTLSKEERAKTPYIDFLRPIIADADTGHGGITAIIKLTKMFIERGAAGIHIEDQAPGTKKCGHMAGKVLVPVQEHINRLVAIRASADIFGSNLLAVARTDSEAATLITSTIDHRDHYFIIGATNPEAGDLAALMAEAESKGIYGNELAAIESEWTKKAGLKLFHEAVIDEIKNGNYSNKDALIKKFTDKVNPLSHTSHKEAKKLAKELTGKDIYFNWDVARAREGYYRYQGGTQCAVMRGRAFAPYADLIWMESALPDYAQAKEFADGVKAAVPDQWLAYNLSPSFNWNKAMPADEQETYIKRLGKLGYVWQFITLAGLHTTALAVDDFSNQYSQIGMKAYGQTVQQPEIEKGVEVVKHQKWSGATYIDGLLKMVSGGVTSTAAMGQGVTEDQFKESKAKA

COc1ccc2[nH]c3c(c2c1)CCNC3C(=O)O (centres undefined)
IC50 [1]: > 406 µM
IC50 [2]: > 406 µM

O=C1NCCc2c1[nH]c1ccc(O)cc21
IC50 [1]: > 495 µM
IC50 [2]: > 495 µM

O=C(CO)c1c[nH]c2ccc(O)cc12 [HYRTIOSIN A]
IC50 [2]: > 523 µM

O=C(O)C1NCCc2c1[nH]c1ccccc21 (centres undefined)
IC50 [1]: > 462 µM
IC50 [2]: > 462 µM

O=C(O)C1NCCc2c1[nH]c1ccc(O)cc21 (centres undefined)
IC50 [1]: > 431 µM
IC50 [2]: > 431 µM

c1ccc2cc(C3NCCc4c3[nH]c3ccccc43)ccc2c1 (centres undefined)
IC50 [1]: 137 µM
IC50 [2]: > 335 µM
MIC [3]: 12.5 µg/mL (≈ 41.9 µM)
MIC [4]: 6.25 µg/mL (≈ 20.9 µM)
MIC [5]: 12.5 µg/mL (≈ 41.9 µM)
MIC [6]: 6.25 µg/mL (≈ 20.9 µM)
MIC [7]: 12.5 µg/mL (≈ 41.9 µM)
MIC [8]: 50 µg/mL (≈ 168 µM)

COc1ccc(C2NCCc3c2[nH]c2ccccc32)cc1 (centres undefined)
IC50 [1]: 180 µM
IC50 [2]: > 359 µM
MIC [3]: 12.5 µg/mL (≈ 44.9 µM)
MIC [4]: 6.25 µg/mL (≈ 22.5 µM)
MIC [5]: 6.25 µg/mL (≈ 22.5 µM)
MIC [6]: 6.25 µg/mL (≈ 22.5 µM)
MIC [7]: 6.25 µg/mL (≈ 22.5 µM)
MIC [8]: 50 µg/mL (≈ 180 µM)

CC1(C)S[C@@H]2[C@H](NC(=O)[C@H](N)c3ccccc3)C(=O)N2[C@H]1C(=O)O [AMPICILLIN]
MIC [3]: 1.56 µg/mL (≈ 4.46 µM)
MIC [4]: 0.78 µg/mL (≈ 2.23 µM)
MIC [5]: 1.56 µg/mL (≈ 4.46 µM)
MIC [6]: 0.78 µg/mL (≈ 2.23 µM)
MIC [7]: 0.78 µg/mL (≈ 2.23 µM)
MIC [8]: 50 µg/mL (≈ 143 µM)

O=C(C(=O)c1c[nH]c2ccc(O)cc12)c1c[nH]c2ccc(O)cc12 [HYRTIOSIN B]
IC50 [1]: 90.5 µM
IC50 [2]: > 312 µM

O=C(O)C(=O)c1c[nH]c2ccccc12
IC50 [1]: > 529 µM
IC50 [2]: 68.7 µM and 69 µM
MIC [3]: > 200 µg/mL
MIC [4]: > 200 µg/mL
MIC [5]: > 200 µg/mL
MIC [6]: > 200 µg/mL
MIC [7]: > 200 µg/mL
MIC [8]: > 200 µg/mL

CCCCCC1NCCc2c1[nH]c1ccccc21 (centres undefined)
IC50 [1]: > 413 µM
IC50 [2]: > 413 µM

COc1ccc2[nH]c3c(c2c1)CCNC3c1ccccc1 (centres undefined)
IC50 [1]: > 359 µM
IC50 [2]: 115 µM
MIC [3]: > 200 µg/mL
MIC [4]: > 200 µg/mL
MIC [5]: > 200 µg/mL
MIC [6]: > 200 µg/mL
MIC [7]: > 200 µg/mL
MIC [8]: > 200 µg/mL

O=C(O)C(=O)c1c[nH]c2ccc(O)cc12
IC50 [1]: > 487 µM
IC50 [2]: > 487 µM

COC(=O)c1c[nH]c2ccc(O)cc12
IC50 [1]: > 523 µM
IC50 [2]: > 523 µM

Oc1ccc2[nH]c3c(c2c1)CCNC3c1ccccc1 (centres undefined)
IC50 [1]: > 378 µM
IC50 [2]: 106 µM
MIC [3]: 100 µg/mL (≈ 378 µM)
MIC [4]: 100 µg/mL (≈ 378 µM)
MIC [5]: 100 µg/mL (≈ 378 µM)
MIC [6]: 100 µg/mL (≈ 378 µM)
MIC [7]: 100 µg/mL (≈ 378 µM)
MIC [8]: > 200 µg/mL

COc1ccc2[nH]cc(C(=O)C(=O)O)c2c1
IC50 [1]: > 456 µM
IC50 [2]: > 456 µM

c1ccc(C2=NCCc3c2[nH]c2ccccc32)cc1
IC50 [1]: > 406 µM
IC50 [2]: 97.4 µM and 97 µM
MIC [3]: > 200 µg/mL
MIC [4]: > 200 µg/mL
MIC [5]: > 200 µg/mL
MIC [6]: > 200 µg/mL
MIC [7]: > 200 µg/mL
MIC [8]: > 200 µg/mL

Cc1[nH]c2ccccc2c1C(=O)C(=O)O
IC50 [1]: > 492 µM
IC50 [2]: 133 µM
MIC [3]: > 200 µg/mL
MIC [4]: > 200 µg/mL
MIC [5]: > 200 µg/mL
MIC [6]: > 200 µg/mL
MIC [7]: > 200 µg/mL
MIC [8]: > 200 µg/mL

O=Cc1c[nH]c2ccc(O)cc12
IC50 [2]: > 621 µM

COc1cccc(C2NCCc3c2[nH]c2ccccc32)c1 (centres undefined)
IC50 [1]: 75 µM and 75.4 µM
IC50 [2]: > 359 µM
MIC [3]: 6.25 µg/mL (≈ 22.5 µM)
MIC [4]: 12.5 µg/mL (≈ 44.9 µM)
MIC [5]: 12.5 µg/mL (≈ 44.9 µM)
MIC [6]: 12.5 µg/mL (≈ 44.9 µM)
MIC [7]: 12.5 µg/mL (≈ 44.9 µM)
MIC [8]: 50 µg/mL (≈ 180 µM)

COc1ccc2[nH]cc(C(=O)C(=O)Nc3ccccc3)c2c1
IC50 [1]: > 340 µM
IC50 [2]: > 340 µM

O=C(O)C1=NCCc2c1[nH]c1ccc(O)cc21
IC50 [2]: 291 µM and 290 µM

c1ccc(C2NCCc3c2[nH]c2ccccc32)cc1 (centres undefined)
IC50 [1]: > 403 µM
IC50 [2]: > 403 µM

NCCc1c[nH]c2ccc(O)cc12 [SEROTONIN]
IC50 [2]: > 567 µM

CCCCCC1NCCc2c1[nH]c1ccc(OC)cc21 (centres undefined)
IC50 [1]: > 367 µM
IC50 [2]: > 367 µM

O=C(Nc1ccccc1)C(=O)c1c[nH]c2ccc(O)cc12
IC50 [1]: > 357 µM
IC50 [2]: > 357 µM

COc1ccc2[nH]c3c(c2c1)CCN=C3c1ccccc1
IC50 [1]: > 362 µM
IC50 [2]: 25.3 µM and 25 µM
MIC [3]: > 200 µg/mL
MIC [4]: > 200 µg/mL
MIC [5]: > 200 µg/mL
MIC [6]: > 200 µg/mL
MIC [7]: > 200 µg/mL
MIC [8]: > 200 µg/mL

O=C(Nc1ccccc1)C(=O)c1c[nH]c2ccccc12
IC50 [1]: > 378 µM
IC50 [2]: 174 µM
MIC [3]: > 200 µg/mL
MIC [4]: > 200 µg/mL
MIC [5]: > 200 µg/mL
MIC [6]: > 200 µg/mL
MIC [7]: > 200 µg/mL
MIC [8]: > 200 µg/mL

Cc1[nH]c2ccccc2c1C(=O)C(=O)Nc1ccccc1
IC50 [1]: > 359 µM
IC50 [2]: 61.1 µM and 61 µM
MIC [3]: > 200 µg/mL
MIC [4]: > 200 µg/mL
MIC [5]: > 200 µg/mL
MIC [6]: > 200 µg/mL
MIC [7]: > 200 µg/mL
MIC [8]: > 200 µg/mL
